Experimental data published in ChEMBL document CHEMBL3779840, “Discovery of 2-((3-Amino-4-methylphenyl)amino)-N-(2-methyl-5-(3-(trifluoromethyl)benzamido)phenyl)-4-(methylamino)pyrimidine-5-carboxamide (CHMFL-ABL-053) as a Potent, Selective, and Orally Available BCR-ABL/SRC/p38 Kinase Inhibitor for Chronic Myeloid Leukemia” (J Med Chem, 2016).
The source made the active and inactive calls. No cut-off for these calls is given here.

Key:
[1] = Apparent clearance in Sprague-Dawley rat at 1 mg/kg, iv; type: ADME, organism-based; conditions: in vivo, read-out: CL(app) (converted)
[2] = Oral bioavailability in Sprague-Dawley rat at 10 mg/kg; type: ADME, organism-based; conditions: in vivo
[3] = system: K562; experiment: Antiproliferative activity against human K562 cells xenografted in nu/nu mouse at 25 and 50 mg/kg/day, qd administered through oral gavage measured after 16 days by hematoxylin/eosin staining-based assay; type: functional, organism-based
How it was run: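 Female nu/nu mice bore established K562 xenografts and received daily oral dosing at 25.0 or 50.0 mg/kg/d, or vehicle, starting when tumors reached 200 to 400 mm3, for 16 days. Groups had 5 animals; data are mean ± SEM. Tumor size and body weight were normalized to initial values, and final tumor weight was recorded. Tumor tissue was stained with HE, Ki-67 and TUNEL.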

[4] = target: Proto-oncogene tyrosine-protein kinase Src (Homo sapiens, UniProt P12931); experiment: Inhibition of partial length human wild type SRC expressed in bacterial expression system assessed as residual activity at 1 uM relative to control
Chain of Proto-oncogene tyrosine-protein kinase Src (P12931 2-536 limits assumed): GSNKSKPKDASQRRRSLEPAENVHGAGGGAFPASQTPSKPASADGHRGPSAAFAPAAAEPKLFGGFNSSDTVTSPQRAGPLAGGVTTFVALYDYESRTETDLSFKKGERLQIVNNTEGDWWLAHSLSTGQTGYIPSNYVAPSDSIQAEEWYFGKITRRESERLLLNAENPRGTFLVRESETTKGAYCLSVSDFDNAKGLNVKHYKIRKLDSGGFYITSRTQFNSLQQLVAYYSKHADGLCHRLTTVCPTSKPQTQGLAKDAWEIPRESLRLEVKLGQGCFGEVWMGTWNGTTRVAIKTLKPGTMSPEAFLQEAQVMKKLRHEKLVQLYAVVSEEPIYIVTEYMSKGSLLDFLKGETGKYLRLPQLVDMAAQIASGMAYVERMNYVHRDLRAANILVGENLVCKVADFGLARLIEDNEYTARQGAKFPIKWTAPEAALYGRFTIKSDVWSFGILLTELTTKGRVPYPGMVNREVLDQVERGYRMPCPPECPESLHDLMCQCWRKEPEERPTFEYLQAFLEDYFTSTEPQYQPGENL

[5] = system: Bcr/Abl fusion protein (Homo sapiens), P00519+P11274 [Q252H]; conditions: BaF3

CNc1nc(Nc2ccc(C)c(N)c2)ncc1C(=O)Nc1cc(NC(=O)c2cccc(C(F)(F)F)c2)ccc1C
clearance [1]: 25.6 mL/min/kg
bioavailability [2]: 24.2%
Activity [3]: Active
Activity [4]: 0.5%
GI50 [5]: 140 nM
